Assay results as given in ChEMBL document CHEMBL1146211, “Conformationally constrained analogues of diacylglycerol (DAG). 28. DAG-dioxolanones reveal a new additional interaction site in the C1b domain of PKC delta” (J Med Chem, 2007).
One block for each molecule: values may come before it. Active and inactive are the calls of the source. The calls are words filed in the database; no cut-off is given here.

Columns and labels:
[1] = target: Protein kinase C delta type (Mus musculus, UniProt P28867, Q257E); assay: Displacement of [3H]PDBu from mouse PKCdelta C1b Q27E mutant expressed in Escherichia coli
Protein kinase C delta type (Mus musculus, UniProt P28867, Q257E), sequence (P28867 whole entry Q257E, the tested form may be a part): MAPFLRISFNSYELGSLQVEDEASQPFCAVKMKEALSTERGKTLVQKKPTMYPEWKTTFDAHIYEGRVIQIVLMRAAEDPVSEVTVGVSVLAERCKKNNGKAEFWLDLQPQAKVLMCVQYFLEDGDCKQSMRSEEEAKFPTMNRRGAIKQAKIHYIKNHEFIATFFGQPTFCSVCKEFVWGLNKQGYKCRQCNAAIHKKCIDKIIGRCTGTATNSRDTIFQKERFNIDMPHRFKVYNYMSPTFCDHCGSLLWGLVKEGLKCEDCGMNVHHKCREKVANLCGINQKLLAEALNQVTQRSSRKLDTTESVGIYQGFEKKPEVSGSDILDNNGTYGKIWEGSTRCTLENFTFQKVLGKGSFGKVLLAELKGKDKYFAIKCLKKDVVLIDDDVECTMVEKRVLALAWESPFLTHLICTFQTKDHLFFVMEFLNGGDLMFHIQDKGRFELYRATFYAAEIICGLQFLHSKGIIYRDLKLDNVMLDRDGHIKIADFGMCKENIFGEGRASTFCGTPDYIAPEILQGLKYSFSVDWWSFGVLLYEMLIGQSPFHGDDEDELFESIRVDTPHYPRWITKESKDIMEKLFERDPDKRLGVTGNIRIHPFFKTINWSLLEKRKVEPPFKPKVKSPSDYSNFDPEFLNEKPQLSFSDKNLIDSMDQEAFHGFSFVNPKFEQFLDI
Outline: (§1)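 Competitive displacement of [3H]PDBu from GST-tagged C1 domains of PKCδ (expressed in E. coli, IPTG-induced, spin-purified, stored in 30% glycerol at -70 °C). 18 °C for 10 min, PEG precipitation on ice, scintillation counting of pellet and supernatant. Ki from the lab's standard method. Three independent experiments.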

[2] = target: Protein kinase C delta type (Mus musculus) (UniProt P28867); assay: Ratio of Ki for mouse PKCdelta C1b Q27E mutant to Ki for mouse wild type C1b domain of PKCdelta
Protein kinase C delta type (Mus musculus), sequence (P28867 whole entry, looked up, the tested form may be a part): as the sequence (P28867 whole entry Q257E, the tested form may be a part) above, with E257Q counted along it

[3] = target: Protein kinase C alpha type (Mus musculus, UniProt P20444); assay: Displacement of [3H]PDBu from mouse recombinant PKCalpha expressed in Escherichia coli
Outline: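 Recombinant full-length mouse PKCα, partially purified, is tested for competitive displacement of [3H]PDBu with phosphatidylserine (100 µg/mL), 4 mg/mL bovine IgG and 50 mM Tris-HCl pH 7.4. Incubation is 37 °C for 5 min, followed by polyethylene glycol precipitation on ice and scintillation counting of bound and free label. Ki is calculated by the lab's standard method, averaged over three independent experiments.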

[4] = target: T1, Protein kinase C delta type (Mus musculus, UniProt P28867); assay: Displacement of [3H]PDBu from mouse wild type C1b domain of PKCdelta expressed in Escherichia coli; outline: as §1
T1 sequence (P28867 whole entry, the tested form may be a part): as the sequence (P28867 whole entry Q257E, the tested form may be a part) above, with E257Q counted along it

[5] = target: T1, Protein kinase C delta type; assay: Binding affinity to mouse wild-type PKCdelta C1a expressed in Escherichia coli; outline: as §1
[6] = target: T1, Protein kinase C delta type; assay: Binding affinity to mouse PKC delta C1a Q27E mutant expressed in Escherichia coli; outline: as §1
[7] = target: Protein kinase C delta type (Mus musculus) (UniProt P28867); assay: Effect on membrane translocation of PKCdelta-GFP Q257E mutant in CHOK1 cells at 20 uM after 1 hr; type: functional, cell-based; settings: CHO-K1
Outline: (§2)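 CHO-K1 cells grown at 37 °C, 5% CO2 in F-12 with 10% FBS and penicillin/streptomycin, transfected with GFP-fused PKCδ (wild type or Q257E); imaged 24 h later. Live confocal time series (488 nm excitation, 522/32 emission) in a perfusion chamber at 37 °C after ligand addition (test compound 20 µM; PMA 1 µM). Plasma- and internal-membrane GFP redistribution assessed visually.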

[8] = target: Protein kinase C delta type (Mus musculus) (UniProt P28867); assay: Effect on membrane translocation of wildype full length PKCdelta-GFP in CHOK1 cells at 20 uM within 5 mins; type: functional, cell-based; settings: CHO-K1; outline: as §2

Structure (SMILES): CC(C)C/C=C1/CC(CO)(COC(=O)CC(CC(C)C)CC(C)C)OC1=O (centres undefined)
- Ki [1]: 73.7 nM
- Ratio Ki [2]: 35
- Ki [3]: 3.07 nM
- Ki [4]: 2.13 nM

- Ki [3]: 5.78 nM
Structure (SMILES): CC(C)CC=C1OC(CO)(COC(=O)CC(CC(C)C)CC(C)C)OC1=O (centres undefined)

Structure (SMILES): CC(C)CC(=O)OCC1(CO)C/C(=C/CC(CC(C)C)CC(C)C)C(=O)O1 (centres undefined)
- Ki [1]: 53 nM
- Ratio Ki [2]: 55
- Ki [3]: 3.49 nM
- Ki [4]: 0.96 nM

Structure (SMILES): CCCC(=O)O[C@@H]1[C@@H](C)[C@@]2(O)[C@@H](C=C(CO)C[C@]3(O)C(=O)C(C)=C[C@@H]23)[C@@H]2C(C)(C)[C@]12OC(=O)CCC
- Ki [1]: 6.2 nM
- Kd [5]: 2.04 nM
- Ki [4]: 0.33 nM
- Kd [6]: 383 nM

Structure (SMILES): CC(C)CC(=O)OCC1(CO)OC(=O)/C(=C\CC(CC(C)C)CC(C)C)O1 (centres undefined)
- Ki [1]: 3460 nM
- Ratio Ki [2]: 1230
- Ki [3]: 19.8 nM
- Ki [4]: 2.82 nM

Structure (SMILES): CC(C)CC(C/C=C1/CC(CO)(COC(=O)C(C)(C)C)OC1=O)CC(C)C (centres undefined)
- Ki [1]: 44.8 nM
- Ratio Ki [2]: 39
- Ki [5]: 1.21 nM
- Ki [3]: 2.9 nM
- Ki [4]: 1.15 nM
- Ki [6]: 476 nM

- Ki [3]: 6.41 nM
Structure (SMILES): CC(C)CC(CC=C1OC(CO)(COC(=O)C(C)(C)C)OC1=O)CC(C)C (centres undefined)

Structure (SMILES): CC(C)C/C=C1/OC(CO)(COC(=O)CC(CC(C)C)CC(C)C)OC1=O (centres undefined)
- Ki [1]: 1720 nM
- Ratio Ki [2]: 1910
- Ki [4]: 0.9 nM

Structure (SMILES): CC(C)CC(C/C=C1/OC(CO)(COC(=O)C(C)(C)C)OC1=O)CC(C)C (centres undefined)
- Ki [1]: 2510 nM
- Activity [7]: inactive
- Ratio Ki [2]: 3070
- Ki [5]: 4.31 nM
- Ki [4]: 0.82 nM
- Ki [6]: 1570 nM
- Activity [8]: Active
